Data set [1] is filed under the species Homo sapiens. The experiment in a line: Inhibition of human P-gp expressed in mouse T-cell lymphoma assessed as ratio of rhodamine 123 uptake in P-gp expressing cells to rhodamine 123 uptake in non P-gp expressing cells at 1 uM by flow cytometric analysis relative to control. It is filed as cell-based. In a few lines:
(§1)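 Rhodamine 123 uptake is read by flow cytometry in the parental mouse T-lymphoma line and in the colchicine-selected subline expressing human P-gp, with or without inhibitor. Fluorescence in each line is first normalized to the untreated control of that line. The FAR value is then calculated as subline fluorescence divided by parental-line fluorescence.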
In general terms: A flow cytometer gives signals particle by particle.

Data set [2] is filed under the species Homo sapiens. Briefly: Inhibition of human P-gp expressed in mouse T-cell lymphoma assessed as ratio of rhodamine 123 uptake in P-gp expressing cells to rhodamine 123 uptake in non P-gp expressing cells at 10 uM by flow cytometric analysis relative to control. Type of data set: cell-based. In a few lines:
as §1

Data set [3] in a line: Cytotoxicity against mouse T-cell lymphoma assessed as reduction of cell viability after 24 hrs by MTT assay. In a few lines:
(§2)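 MTT viability assay, with formazan formation by mitochondrial dehydrogenases as the read-out. Cells are the parental mouse T-lymphoma line or its retrovirally transfected subline expressing human P-gp, which is kept under colchicine. Cells are incubated with varying concentrations of compound for 24 or 48 h. IC50 is derived from the reduction in viability.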

A short description of data set [4]: Cytotoxicity against mouse T-cell lymphoma assessed as reduction of cell viability after 48 hrs by MTT assay. In a few lines:
as §2

A short description of data set [5]: Cytotoxicity against mouse T-cell lymphoma expressing human P-gp assessed as reduction of cell viability after 24 hrs by MTT assay. It is filed as ADME. In a few lines: as §2
For orientation: Formazan colour is commonly taken as a measure of viable cells.

Data set [6] in a line: Cytotoxicity against mouse T-cell lymphoma expressing human P-gp assessed as reduction of cell viability after 48 hrs by MTT assay. Type of data set: ADME. In a few lines: as §2
The species named for data set [7] is Homo sapiens. The experiment in a line: Activity at human P-gp expressed in mouse T-cell lymphoma assessed as fluorescence ratio at 50 uM by flow cytometric analysis. In a few lines:
(§3)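 Cells are the parental mouse T-lymphoma line and its subline transfected retrovirally with human P-gp, which is maintained under colchicine selection. The fluorescent test compound is added at 50 or 100 µM. Intrinsic compound fluorescence taken up by the cells is read by flow cytometry. The ratio relates the uptake in the P-gp-expressing subline to that in the parental line. Values are means of three determinations.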

Data set [8] is described as follows: Cellular uptake in mouse T-cell lymphoma assessed as fluorescence ratio at 50 uM by flow cytometric analysis. It is filed as ADME. The settings on record: in vitro. In a few lines:
as §3

The species entered for data set [9] is Homo sapiens. The experiment in a line: Activity at human P-gp expressed in mouse T-cell lymphoma assessed as fluorescence ratio at 100 uM by flow cytometric analysis. In a few lines: as §3
A short description of data set [10]: Cellular uptake in mouse T-cell lymphoma assessed as fluorescence ratio at 100 uM by flow cytometric analysis. Type of data set: ADME. The settings on record: in vitro. In a few lines: as §3

`CCOC(=O)C1=CN(Cc2ccccc2)c2ccccc2C1c1cc(OC)cc(OC)c1` (stereo unspecified): the Ratio in the data set filed under Homo sapiens [1] is 2.96; in the data set filed under Homo sapiens [2], 10.5.

The IC50 is the midpoint of a concentration-inhibition curve. Take `CCOC(=O)C1=CN(Cc2ccccc2)c2ccccc2C1c1ccc(OC)c(OC)c1` (stereo unspecified): the Ratio stood at 3.42 in the data set listed under Homo sapiens [1]; 12.8 in the data set listed under Homo sapiens [2]; 1.06 in the data set filed under Homo sapiens [7]; 1.06 in data set [8]; 1.07 in the data set listed under Homo sapiens [9]; 1.07 in data set [10]. The IC50 in data set [3], in data set [4], in data set [5] and in [6] was above 160 µM each time.

With `COc1ccc(CCN(C)CCCC(C#N)(c2ccc(OC)c(OC)c2)C(C)C)cc1OC` (stereo unspecified), the results for the Ratio in the data set filed under Homo sapiens [1] and in the data set filed under Homo sapiens [2] were 1.46 and 4.98, respectively.

As to `CCOC(=O)C1=CN(Cc2cccc(OC)c2)c2ccccc2C1c1cccc(OC)c1` (stereo unspecified), the Ratio in the data set filed under Homo sapiens [1] turned out to be 2.26; in the data set filed under Homo sapiens [2], 9.68.

Take `CCOC(=O)C1=CN(Cc2ccccc2)c2ccccc2C1c1ccccc1` (stereo unspecified): the Ratio in the data set filed under Homo sapiens [1] turned out to be 0.79; in the data set filed under Homo sapiens [2], 2.86.

For the compound `CCOC(=O)C1=CN(Cc2ccccc2)c2ccccc2C1c1cccc(OC)c1` (stereo unspecified), the Ratio in the data set listed under Homo sapiens [1] came to 1.55; in the data set filed under Homo sapiens [2] it was 7.43; in the data set listed under Homo sapiens [7], 1.03; in [8], 1.03; in the data set listed under Homo sapiens [9], 0.99; in data set [10] it was 0.99. The IC50 in data set [3], in [4], in data set [5] and in [6] was above 160 µM in each case.

As for `CCOC(=O)C1=CN(Cc2cccc(OC)c2)c2ccccc2C1c1ccc(OC)cc1` (stereo unspecified), the Ratio in the data set filed under Homo sapiens [1] is 2.23; in the data set filed under Homo sapiens [2] it was 9.95.

As for `CCOC(=O)C1=CN(Cc2ccc(OC)cc2)c2ccccc2C1c1cccc(OC)c1` (stereo unspecified), the Ratio was found to be 2.03 in the data set filed under Homo sapiens [1] and 10.3 in the data set listed under Homo sapiens [2].

Regarding `CCOC(=O)C1=CN(Cc2ccc(OC)cc2)c2ccccc2C1c1ccc(OC)cc1` (stereo unspecified), the Ratio is 2.55 in the data set listed under Homo sapiens [1] and 12.4 in the data set filed under Homo sapiens [2].

Consider `CCOC(=O)C1=CN(Cc2ccccc2)c2ccccc2C1c1ccc(OC)cc1` (stereo unspecified), for which the Ratio in the data set filed under Homo sapiens [1] was 1.27; in the data set listed under Homo sapiens [2] it was 5.52.

These data come from ChEMBL document CHEMBL3596125, “Discovery of substituted 1,4-dihydroquinolines as novel promising class of P-glycoprotein inhibitors: First structure-activity relationships and bioanalytical studies” (Bioorg Med Chem Lett, 2015).
